Experimental data published in ChEMBL document CHEMBL4513216, “Probing the Open Global Health Chemical Diversity Library for Multistage-Active Starting Points for Next-Generation Antimalarials” (ACS Infect Dis, 2020).

assay: Toxicity liver stage against HepG2, at 10uM; assay type: cell-based; parameters: test concentration 10 uM, cell line HepG2-A16-CD81EGFP; details: human, HepG2-A16-CD81EGFP cells; read-out: INHIBITION
Summary of the method: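 Uninfected HepG2-A16-CD81EGFP cells, 3 × 10^3 per well, 1536-well, plated on prespotted compound at 10 μM final, parasite-free screening media added to match infected plates; puromycin 10 μM positive, DMSO 0.5% negative; run in parallel with 48 h PbLuc assay at 37 °C, 5% CO2; viability by CellTiter-Glo luminescence, normalized to controls.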

| SMILES | cytotoxicity at 10 µM [%] |
| --- | --- |
| CCCc1ccc2oc(C(=O)N3CCC(O)CC3)c(C)c2c1 | 0.361 |
| CC(C)NC(=O)c1cccc(Oc2ccc3nncn3n2)c1 | -13.3 |
| Cn1cnc2ccc(NC(=O)CCCn3cccn3)cc2c1=O | 4.31 |
| COCCc1nnc(NC(=O)CSCc2ccccc2)o1 | -3.75 |
| COc1ccc(-c2c(C)nn3c(=N)c(C#N)n[nH]c23)cc1 | -8.26 |
| O=C1CSC(c2cccs2)c2cnn(C3CCCC3)c2N1 (stereo unspecified) | 5.99 |
| Cc1nc(N2CCOCC2)nc2c1CCN(C(=O)NC1CCCC1)CC2 | 3.41 |
| Cc1ccc(C(=O)Nc2nn[nH]n2)s1 | -0.246 |
| CC(C)NC(=O)C1(Cc2ccccc2-c2ccccc2)CCCNC1 (stereo unspecified) | 3.05 |
| CN([C@@H]1CC[C@@H](N2CCOCC2)[C@@H]1O)S(=O)(=O)c1ccccc1 | 2.77 |
| Cc1cc(C)nc(N2CCOC(c3cc(CCO)[nH]n3)C2)n1 (stereo unspecified) | 1.89 |
| Cc1c[nH]nc1C1CCCN(C(=O)Cn2cccn2)C1 (stereo unspecified) | -14.5 |
| CN(C)c1cc(C2CCCN(C(=O)Cn3cc(Cl)cn3)C2)ccn1 (stereo unspecified) | -23.2 |
| CCn1ncc(CN2C[C@@H]3CCCN3C[C@H]2CCSC)c1C | -19.1 |
| COc1cccc(CC(=O)N2CCCC(c3n[nH]c4nccnc34)C2)c1 (stereo unspecified) | 4.62 |
| CCc1ccccc1C(=O)NS(=O)(=O)CCCC#N | -5.83 |
| O=C(Nc1cn[nH]c1)N1CCCCCC1c1ccncc1 (stereo unspecified) | -3.4 |
| CCc1nnc2n1CCN(C(C(=O)NC1CC1)c1ccc(F)cc1)C2 (stereo unspecified) | 2.16 |
| CCC(O)CN(Cc1cccc(C(=O)N(C)C)c1)c1ccccc1 (stereo unspecified) | 0.503 |
| O=C(Nc1ccc(-c2csnn2)cc1)N1CCN2CCCCC2C1 (stereo unspecified) | -7.23 |
| Cc1nn(C)c(C)c1OCC(=O)N1CCCc2c(F)ccc(F)c21 | 2.27 |
| O=S(=O)(NCc1ccnc(-n2ccnc2)c1)c1cncc(F)c1 | 1.28 |
| CCc1c(C(=O)N2CC(C)OC(C)(C)C2)cnn1-c1ccccn1 (stereo unspecified) | -2.51 |

| SMILES | cytotoxicity at 10 µM [%] |
| --- | --- |
| Cc1nnc2n1CCN(c1nc3ccccc3o1)C2 | 3.51 |
| CN(Cc1ccc(Cl)s1)C(=O)NCCC(=O)N1CCCCCC1 | -0.691 |
| Cc1nnc(CSc2ccc(C(F)(F)F)cn2)o1 | -6.51 |
| Cn1cc(C(=O)N2CCCC2CCc2ccccc2)cn1 (stereo unspecified) | 9.84 |
| CCc1noc(C)c1C(=O)NCc1cc[nH]n1 | 3.44 |
| CC(=O)NCCCSC1CCN(c2ccccc2F)C1=O (stereo unspecified) | -2.45 |
| Cc1ccnc(C(NC(=O)c2ccc(O)nc2C)C2CC2)n1 (stereo unspecified) | -5.3 |
| COC(=O)CNC(=O)c1scnc1C | 7.71 |
| CCNS(=O)(=O)C1CCN(C(=O)c2ccc(CC)o2)C1 (stereo unspecified) | 5.45 |
| O=C(CCSc1ccccc1)NCCn1nc2ccccn2c1=O | -6.09 |
| Cc1nc(C)n(CC2CCCCN2CCCS(C)(=O)=O)n1 (stereo unspecified) | 5.02 |
| CCC(O)CN1CCN(C(=O)CN(C)c2ccc(Cl)cn2)CC1 (stereo unspecified) | 0.684 |
| Cc1ccc(CS(=O)(=O)CC(=O)NCc2ccccc2F)cc1 | 0.515 |
| CCN1CCC(NC(=O)c2ccc(F)cc2I)CC1 | -10 |
| CC(C)C(C)(C#N)NC(=O)Cn1cc(C(N)=O)c(-c2ccccc2)n1 (stereo unspecified) | -8.82 |
| COc1ccccc1CNC1(CCO)CCOCC1 | 20.5 |
| CC(NCC1CCN(CCO)CC1)c1ccc(OC(F)(F)F)cc1 (stereo unspecified) | -15.1 |
| Cc1ccc(CC(=O)Nc2ccc(CS(C)(=O)=O)c(F)c2)cc1 | -2.77 |
| Cc1nnc2n1CCN(C(=O)CN1C(=O)CCCc3ccccc31)C2 | -11.4 |
| Cc1nnc(CN(Cc2ccccc2C(F)(F)F)C2CC2)o1 | 8.32 |
| CN(C)C(=O)Cc1ccccc1NCc1cccc2cccnc12 | -1.81 |
| CN(C)CCN(Cc1cccc(F)c1)C(=O)c1ccc2nccn2c1 | -0.0817 |
| O=C(CN1CCCNC1=O)Nc1ccccc1SC(F)(F)F | 12.7 |

| SMILES | cytotoxicity at 10 µM [%] |
| --- | --- |
| O=C(CC1=CCCCC1)NCCc1csc(N2CCCC2)n1 | -7.63 |
| O=C(CSc1ccc2c(c1)OCCO2)NS(=O)(=O)C1CCCCC1 | -3.69 |
| COC(=O)[C@H](C)NC(=O)c1cc(-c2cccc(Cl)c2)no1 | -7.25 |
| CCc1nccn1C1CCCN(C(=O)c2ccc3[nH]cnc3c2)C1 (stereo unspecified) | -7.66 |
| CS(=O)(=O)N1CCO[C@@H]2CN(C(=O)c3cccnc3)C[C@@H]2C1 | 7.64 |
| c1cnc(NCc2noc3c2CN(c2cnccn2)CC3)nc1 | 0.774 |
| Cc1cc(C(=O)NC2CCc3c(ccc(=O)n3CC(C)C)C2)no1 (stereo unspecified) | 7.15 |
| CCN(CC)Cc1nc2c(o1)CN(C(=O)c1ccncc1F)C2 | -109 |
| Cc1cnc(C(=O)N2CCC3(CCCN(c4nncs4)C3)C2)cn1 (stereo unspecified) | -103 |
| c1cncc(CN2CCCC3(COCCN(c4cncnc4)C3)C2)c1 (stereo unspecified) | -73.3 |
| CC1=N[C@@]2(CC[C@@H]3CN(S(=O)(=O)CC(C)C)C[C@@H]32)C(=O)N1CC1CC1 | -66.6 |
| Cc1cc(N2CCN(C(=O)c3cnn(C(C)C)c3)CC2)cc(C)n1 | -15.2 |
| CCN(CCO)C[C@@H]1CN(c2cccc(C(F)(F)F)n2)C[C@@H]1CO | 0.855 |
| CCOc1ccccc1CC(=O)N1C[C@H](C2CC2)[C@@H](N)C1 | -2.45 |
| CCn1nc(CC(C)C)cc1C(=O)N1CCC2(CC1)[C@H](O)C[C@@H]2O | -7.2 |
| O=C(c1cnc(Nc2ccccc2)nc1)N1CCC(O)(CO)CC1 | -0.756 |
| O=C(COCc1ccccc1)N1CCN(Cc2ccccc2F)C(=O)C1 | -3.19 |
| N[C@H]1CN(C(=O)c2ccccc2OCc2ccccc2)C[C@@H]1C1CC1 | -3.57 |
| COCC1(C(=O)N[C@H]2CN(c3noc(C)n3)C[C@@H]2C2CC2)CCC1 | -135 |
| CSCC[C@H](N)C(=O)NCc1cc2n(n1)CCCN(C(=O)N(C)C)C2 | 9.8 |
| COc1ccccc1OC1(C(=O)O)CCN(c2nccnc2OC)CC1 | -6.25 |
| Cc1cc(C2CCC2)nc(N(C)CCc2ccccn2)n1 | -3.09 |
| c1cc(-c2ccc(CN3CCC4(CCNCC4)CC3)s2)[nH]n1 | -166 |

| SMILES | cytotoxicity at 10 µM [%] |
| --- | --- |
| C=C(C)COc1ccccc1C(=O)NCCc1nncn1C | -3.06 |
| O=C(c1coc(COc2ccccc2F)n1)N1CCC[C@H]1CO | 0.835 |
| CC(Oc1ccc2c(c1)OCO2)C(=O)N1CCC(c2ncc[nH]2)CC1 (stereo unspecified) | -2.58 |
| Cc1nn(C)c2nc(N(Cc3ccccn3)CC3CCCO3)sc12 (stereo unspecified) | -1.01 |
| Cc1n[nH]c(C)c1Sc1ccccc1NC(=O)CN1CCCC1 | -8.7 |
| CCN1CC2(CCC1=O)CCN(CCc1nccn1C)CC2 | 4.65 |
| Cc1cc2nc(C(C)C)cc(NCc3ccncc3)n2n1 | 2.63 |
| CCn1ccnc1CN(C)C(=O)Cn1ccc2ccccc2c1=O | 2.37 |
| COc1ccccc1CN1C(=O)O[C@@H]2CN(c3nccs3)C[C@@H]21 | 6.27 |
| Cc1ccc(C(=O)N2Cc3ccccc3C2)cc1N1CCNC1=O | -13.9 |
| CC(C)n1ccnc1C1CCN(C(=O)c2cc[nH]n2)CC1 | -3.28 |
| CCCN1CCCn2nc(CNS(=O)(=O)c3cccc(C#N)c3)cc2C1 | -2.96 |
| Cc1ccsc1[C@@H]1CCN(C(=O)CCC(=O)N2CCCCCC2)C[C@H]1O | -1.72 |
| COCCOc1ccc(Cl)c(C(=O)N2CCN(CCO)CC2)n1 | -4.33 |
| Cc1noc(CN(C)C2CCCN(Cc3noc(C4CC4)n3)C2)n1 (stereo unspecified) | -2.19 |
| O=C(N1CCCC(n2cncn2)C1)C1(c2ccc(Cl)cc2)CCC1 (stereo unspecified) | -2.11 |
| O=C(Nc1ccc(OC2CCCC2)cc1)C1CCCN1c1nccs1 (stereo unspecified) | -10.2 |
| CN(C)c1cc(C(=O)N2CCCCC2)ccn1 | -4.63 |
| Cc1nc(C2CCCN2CC(=O)NCCOc2cccc(F)c2)no1 (stereo unspecified) | -16.3 |
| O=C(Nc1ncn(CC(=O)N2CCCCCC2)n1)C1CCCC1 | -11.2 |
| COc1c(CNC(c2ccccc2F)c2nccn2C)c(C)nn1C (stereo unspecified) | -13.9 |
| CCOc1ccccc1OC1CCN(C(=O)c2[nH]nc(C)c2Br)CC1 | -8.75 |
| CC(=O)c1cccc(OCC(=O)NS(=O)(=O)c2cccs2)c1 | -10.5 |

| SMILES | cytotoxicity at 10 µM [%] |
| --- | --- |
| Cc1cnn(CC2CCCCN2C(=O)Cc2ccc(C#N)cc2)c1 (stereo unspecified) | -7.09 |
| CN(C)c1ccc(C(=O)N2CCC(c3n[nH]c(C4CC4)n3)CC2)cc1 | -2.42 |
| COc1ccccc1OCCNC(=O)N1CCC(n2cncn2)CC1 | 1.67 |
| CCOc1cccc2c1OCC(C(=O)NS(=O)(=O)c1cncc(Br)c1)=C2 | -0.713 |
| COc1cn(-c2ccccc2)nc1C(=O)NCCCN1CCCC(C)C1 (stereo unspecified) | -11.1 |
| CCCc1n[nH]c(C2CN(C(=O)c3cc(F)ccc3OC)CCO2)n1 (stereo unspecified) | -5.58 |
| CC(=O)N(Cc1ncc(C(C)C)o1)C1CCN(Cc2nccn2C)C1 (stereo unspecified) | -3.81 |
| Cc1nc(C)n(CC2CCCN(Cc3cccc(C#N)c3)C2)n1 (stereo unspecified) | -16 |
| COc1ccccc1C(O)CNC(=O)Nc1ncccc1C (stereo unspecified) | -8.65 |
| CCc1nc(C2CCCN2C(=O)c2ccc3c(c2)nnn3CC)no1 (stereo unspecified) | 4.5 |
| Cc1ccc(-c2ncc(C(=O)NCCNc3ncccn3)s2)c(C)c1 | -9.12 |
| Cc1cnn(CC2CN(Cc3nc(-c4ccoc4)no3)CCO2)c1 (stereo unspecified) | -9.63 |
| O=C(NCc1nnc2n1CCCC2)N1CCc2ccccc2C1 | 4.79 |
| CCN1CCN(C2CCN(Cc3nnc(C(C)(C)C)o3)CC2)C1=O | 3.8 |
| CC(OCC(F)(F)F)C(=O)NCc1ccc(-n2cncn2)nc1 (stereo unspecified) | -2.55 |
| CC(=O)N1CCC2(CC1)CN(C)C(=O)C[C@H]2C(F)(F)F | -161 |
| CCCC(=O)N1CCOC2(COCCN(CC(=O)NC)C2)C1 (stereo unspecified) | -3.58 |
| O=C(c1ccc(F)cc1)N1CCC2(CCN(Cc3ccccn3)C2=O)C1 (stereo unspecified) | -136 |
| Cc1ccc(CN2Cc3c(C(=O)N4CCN(C)CC4)nn(C)c3C2)s1 | -6.77 |
